From ChEMBL document CHEMBL1151448, “Comparative antianaerobic activities of doripenem determined by MIC and time-kill analysis” (2008)
Values after ≈ are worked out from the molar mass of the structure shown. Active and inactive are the calls of the source. The rule behind the calls is not given here.

Key:
[Clostridium] innocuum = Antimicrobial activity against Clostridium innocuum isolated from intra-abdominal infection and pelvic inflammatory disease patients after 48 hrs by agar dilution method; format: functional
Procedure, shortened: (§1)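 CLSI agar dilution on brucella blood agar supplemented with laked sheep blood, hemin and vitamin K. Inocula of about 1 × 10^5 CFU/spot were applied by Steers replicator, and plates were incubated 48 h at 35°C in an anaerobic glove box. MIC was the concentration giving marked growth reduction versus the anaerobic control plate. QC strains were included each run, and β-lactamase was detected by Cefinase disk.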

Prevotella intermedia = assay: Antimicrobial activity against beta lactamase-positive Prevotella intermedia isolated from intra-abdominal infection and pelvic inflammatory disease patients after 48 hrs by agar dilution method; format: functional; procedure, shortened: as §1
[1] = test system: Bacteroides thetaiotaomicron; assay: Bactericidal activity against beta lactamase-positive Bacteroides thetaiotaomicron isolated from intra-abdominal infection and pelvic inflammatory disease patients assessed as bacterial killing at MIC after 24 hrs by time kill analysis; format: functional
Procedure, shortened: (§2)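 Macrodilution time-kill in prereduced brucella broth with 5% laked horse blood, hemin 5 μg/ml and vitamin K1 1 μg/ml, at final inoculum 10^6–10^7 CFU/ml. […] Viable counts were taken at 6, 12, 24 and 48 h on plates incubated 48 h anaerobically. 99.9% kill was taken as bactericidal.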

[2] = test system: Fusobacterium necrophorum; assay: Antimicrobial activity against Fusobacterium necrophorum isolated from intra-abdominal infection and pelvic inflammatory disease patients after 48 hrs by agar dilution method; format: functional; procedure, shortened: as §1
Finegoldia magna = assay: Bactericidal activity against beta lactamase-positive Finegoldia magna isolated from intra-abdominal infection and pelvic inflammatory disease patients assessed as 99.9% bacterial killing at 2 times MIC after 48 hrs by time kill analysis; format: functional, organism-based; procedure, shortened: as §2
Fusobacterium nucleatum [3] = assay: Antimicrobial activity against beta lactamase-positive Fusobacterium nucleatum isolated from intra-abdominal infection and pelvic inflammatory disease patients after 48 hrs by time kill analysis; format: functional
Procedure, shortened: (§3)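 The MIC was read by inspecting macrodilution time-kill tubes. Vials held prereduced brucella broth with 5% laked horse blood cells, hemin 5 μg/ml and vitamin K1 1 μg/ml. Final inoculum was 10^6–10^7 CFU/ml, prepared inside the anaerobe chamber. Vials were incubated 48 h at 35°C in a shaking water bath.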

[4] = test system: Porphyromonas asaccharolytica; assay: Antimicrobial activity against Porphyromonas asaccharolyticus isolated from intra-abdominal infection and pelvic inflammatory disease patients after 48 hrs by agar dilution method; format: functional; procedure, shortened: as §1
Prevotella disiens = assay: Antimicrobial activity against beta lactamase-positive Prevotella disiens isolated from intra-abdominal infection and pelvic inflammatory disease patients after 48 hrs by agar dilution method; format: functional; procedure, shortened: as §1
[5] = test system: Bacteroides thetaiotaomicron; assay: Antimicrobial activity against beta lactamase-positive Bacteroides thetaiotaomicron isolated from intra-abdominal infection and pelvic inflammatory disease patients after 48 hrs by agar dilution method; format: functional; procedure, shortened: as §1
Clostridium perfringens [6] = assay: Antimicrobial activity against Clostridium perfringens isolated from intra-abdominal infection and pelvic inflammatory disease patients after 48 hrs by agar dilution method; format: functional
Procedure, shortened: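 CLSI agar dilution on brucella blood agar supplemented with laked sheep blood, hemin and vitamin K. Inoculum about 1 × 10^5 CFU/spot, applied by Steers replicator. Plates incubated 48 h at 35°C in an anaerobic glove box. MIC is the concentration giving marked growth reduction versus the anaerobic control plate. Standard QC strains included in each run.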

[7] = test system: Peptoniphilus asaccharolyticus; assay: Antimicrobial activity against Peptoniphilus asaccharolyticus isolated from intra-abdominal infection and pelvic inflammatory disease patients after 48 hrs by agar dilution method; format: functional; procedure, shortened: as §1
Clostridium perfringens [8] = assay: Bactericidal activity against Clostridium perfringens isolated from intra-abdominal infection and pelvic inflammatory disease patients assessed as bacterial killing at 2 times MIC after 48 hrs by time kill analysis; format: functional
Procedure, shortened: (§4)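 Time-kill in prereduced brucella broth with 5% laked horse blood cells, hemin and vitamin K1. […] Viable counts taken at 6, 12, 24 and 48 h, plates incubated 48 h anaerobically. Kill scored as 90%, 99% or 99.9%; 99.9% defines bactericidal.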

[9] = test system: Paeniclostridium sordellii; assay: Antimicrobial activity against Clostridium sordellii isolated from intra-abdominal infection and pelvic inflammatory disease patients after 48 hrs by agar dilution method; format: functional; conditions: Paraclostridium sordellii; procedure, shortened: as §1
Clostridium cadaveris = assay: Antimicrobial activity against Clostridium cadaveris isolated from intra-abdominal infection and pelvic inflammatory disease patients after 48 hrs by agar dilution method; format: functional; procedure, shortened: as §1
Fusobacterium varium = assay: Antimicrobial activity against Fusobacterium varium isolated from intra-abdominal infection and pelvic inflammatory disease patients after 48 hrs by agar dilution method; format: functional; procedure, shortened: as §1
Clostridioides difficile [10] = assay: Antimicrobial activity against Clostridium difficile isolated from intra-abdominal infection and pelvic inflammatory disease patients after 48 hrs by time kill analysis; format: functional
Procedure, shortened: (§5)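 Macrodilution in prereduced brucella broth with 5% laked horse blood cells, 5 μg/ml hemin and 1 μg/ml vitamin K1. Final inoculum 10^6 to 10^7 CFU/ml, prepared inside the anaerobe chamber. Vials incubated 48 h at 35°C in a shaking water bath. MIC read by inspecting the time-kill tubes, alongside an antibiotic-free growth control.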

Bacteroides fragilis [11] = assay: Bactericidal activity against beta lactamase-positive Bacteroides fragilis isolated from intra-abdominal infection and pelvic inflammatory disease patients assessed as bacterial killing at 2 times MIC after 48 hrs by time kill analysis; format: functional; procedure, shortened: as §2
Prevotella bivia = assay: Antimicrobial activity against beta lactamase-positive Prevotella bivia isolated from intra-abdominal infection and pelvic inflammatory disease patients after 48 hrs by agar dilution method; format: functional; procedure, shortened: as §1
Clostridium perfringens [12] = assay: Antimicrobial activity against Clostridium perfringens isolated from intra-abdominal infection and pelvic inflammatory disease patients after 48 hrs by time kill analysis; format: functional; procedure, shortened: as §5
Fusobacterium mortiferum = assay: Antimicrobial activity against beta lactamase-positive Fusobacterium mortiferum isolated from intra-abdominal infection and pelvic inflammatory disease patients after 48 hrs by agar dilution method; format: functional; procedure, shortened: as §1
Porphyromonas levii = assay: Antimicrobial activity against Porphyromonas levii isolated from intra-abdominal infection and pelvic inflammatory disease patients after 48 hrs by agar dilution method; format: functional; procedure, shortened: as §1
[13] = test system: Bacteroides thetaiotaomicron; assay: Antimicrobial activity against beta lactamase-positive Bacteroides thetaiotaomicron isolated from intra-abdominal infection and pelvic inflammatory disease patients after 48 hrs by time kill analysis; format: functional; procedure, shortened: as §3
Bacteroides fragilis [14] = assay: Antimicrobial activity against beta lactamase-positive Bacteroides fragilis isolated from intra-abdominal infection and pelvic inflammatory disease patients after 48 hrs by agar dilution method; format: functional; procedure, shortened: as §1
Fusobacterium nucleatum [15] = assay: Antimicrobial activity against beta lactamase-positive Fusobacterium nucleatum isolated from intra-abdominal infection and pelvic inflammatory disease patients after 48 hrs by agar dilution method; format: functional; procedure, shortened: as §1
Anaerococcus prevotii = assay: Antimicrobial activity against Anaerococcus prevotii isolated from intra-abdominal infection and pelvic inflammatory disease patients after 48 hrs by agar dilution method; format: functional; procedure, shortened: as §1
Clostridium perfringens [16] = assay: Bactericidal activity against Clostridium perfringens isolated from intra-abdominal infection and pelvic inflammatory disease patients assessed as bacterial killing at MIC after 24 hrs by time kill analysis; format: functional; procedure, shortened: as §4
Clostridioides difficile [17] = assay: Bactericidal activity against Clostridium difficile isolated from intra-abdominal infection and pelvic inflammatory disease patients assessed as bacterial killing at MIC after 24 hrs by time kill analysis; format: functional; procedure, shortened: as §2
[18] = test system: Prevotella melaninogenica; assay: Antimicrobial activity against beta lactamase-positive Prevotella melaninogenica isolated from intra-abdominal infection and pelvic inflammatory disease patients after 48 hrs by agar dilution method; format: functional; procedure, shortened: as §1

C[C@@H](O)[C@H]1C(=O)N2C(C(=O)O)=C(S[C@@H]3CN[C@H](C(=O)Nc4cccc(C(=O)O)c4)C3)[C@H](C)[C@H]12
MIC ([Clostridium] innocuum): 2 µg/mL (≈ 4.21 µM) | MIC50 ([Clostridium] innocuum): 2 µg/mL (≈ 4.21 µM) | MIC50 (Prevotella intermedia): 0.03 µg/mL (≈ 0.0631 µM) | MIC90 (Prevotella intermedia): 0.25 µg/mL (≈ 0.526 µM) | Activity [1]: 90% | MIC [2]: ≤ 0.016 µg/mL | MIC50 [2]: ≤ 0.016 µg/mL | MIC90 [2]: 0.125 µg/mL (≈ 0.263 µM) | Activity (Finegoldia magna): inactive | MIC (Fusobacterium nucleatum [3]): 0.008 µg/mL (≈ 0.0168 µM) | MIC [4]: ≤ 0.016 µg/mL | MIC50 (Prevotella disiens): 0.06 µg/mL (≈ 0.126 µM) | MIC90 (Prevotella disiens): 0.25 µg/mL (≈ 0.526 µM) | MIC [5]: 0.5 µg/mL (≈ 1.05 µM) | MIC50 [5]: 0.5 µg/mL (≈ 1.05 µM) | MIC90 [5]: 1 µg/mL (≈ 2.1 µM) | MIC50 (Clostridium perfringens [6]): 0.06 µg/mL (≈ 0.126 µM) | MIC90 (Clostridium perfringens [6]): 0.125 µg/mL (≈ 0.263 µM) | MIC [7]: ≤ 0.016 µg/mL | MIC50 [7]: ≤ 0.016 µg/mL | MIC90 [7]: 0.06 µg/mL (≈ 0.126 µM) | Activity (Clostridium perfringens [8]): 99% | MIC [9]: 0.03 µg/mL (≈ 0.0631 µM) | MIC (Clostridium cadaveris): ≤ 0.016 µg/mL | MIC (Fusobacterium varium): 0.06 µg/mL (≈ 0.126 µM) | MIC50 (Fusobacterium varium): 0.06 µg/mL (≈ 0.126 µM) | MIC90 (Fusobacterium varium): 0.125 µg/mL (≈ 0.263 µM) | MIC (Clostridioides difficile [10]): 4 µg/mL (≈ 8.41 µM) | Activity (Bacteroides fragilis [11]): 99% | MIC50 (Prevotella bivia): 0.25 µg/mL (≈ 0.526 µM) | MIC90 (Prevotella bivia): 0.25 µg/mL (≈ 0.526 µM) | MIC (Clostridium perfringens [12]): 0.125 µg/mL (≈ 0.263 µM) | MIC (Fusobacterium mortiferum): 0.06 µg/mL (≈ 0.126 µM) | MIC50 (Fusobacterium mortiferum): 0.06 µg/mL (≈ 0.126 µM) | MIC90 (Fusobacterium mortiferum): 0.5 µg/mL (≈ 1.05 µM) | MIC (Porphyromonas levii): ≤ 0.016 µg/mL | MIC [13]: 0.5 µg/mL (≈ 1.05 µM) | MIC (Bacteroides fragilis [14]): 0.25 µg/mL (≈ 0.526 µM) | MIC50 (Bacteroides fragilis [14]): 0.25 µg/mL (≈ 0.526 µM) | MIC90 (Bacteroides fragilis [14]): 2 µg/mL (≈ 4.21 µM) | MIC (Fusobacterium nucleatum [15]): ≤ 0.016 µg/mL | MIC50 (Fusobacterium nucleatum [15]): ≤ 0.016 µg/mL | MIC90 (Fusobacterium nucleatum [15]): 0.03 µg/mL (≈ 0.0631 µM) | MIC (Anaerococcus prevotii): ≤ 0.016 µg/mL | Activity (Clostridium perfringens [16]): 90% | Activity (Clostridioides difficile [17]): 90%

C[C@@H](O)[C@H]1C(=O)N2C(C(=O)O)=C(S[C@@H]3CN[C@H](C(=O)N(C)C)C3)[C@H](C)[C@H]12 [MEROPENEM]
MIC50 ([Clostridium] innocuum): 2 µg/mL (≈ 5.22 µM) | MIC50 (Prevotella intermedia): 0.03 µg/mL (≈ 0.0782 µM) | MIC90 (Prevotella intermedia): 0.125 µg/mL (≈ 0.326 µM) | Activity [1]: 90% | MIC [2]: ≤ 0.016 µg/mL | MIC50 [2]: ≤ 0.016 µg/mL | MIC90 [2]: 0.125 µg/mL (≈ 0.326 µM) | Activity (Finegoldia magna): inactive | MIC (Fusobacterium nucleatum [3]): 0.008 µg/mL (≈ 0.0209 µM) | MIC [4]: ≤ 0.016 µg/mL | MIC (Prevotella disiens): 0.03 µg/mL (≈ 0.0782 µM) | MIC50 (Prevotella disiens): 0.03 µg/mL (≈ 0.0782 µM) | MIC90 (Prevotella disiens): 0.125 µg/mL (≈ 0.326 µM) | MIC50 [5]: 0.25 µg/mL (≈ 0.652 µM) | MIC90 [5]: 0.5 µg/mL (≈ 1.3 µM) | MIC (Clostridium perfringens [6]): ≤ 0.016 µg/mL | MIC50 (Clostridium perfringens [6]): ≤ 0.016 µg/mL | MIC90 (Clostridium perfringens [6]): ≤ 0.016 µg/mL | MIC [7]: ≤ 0.016 µg/mL | MIC50 [7]: ≤ 0.016 µg/mL | MIC90 [7]: 0.03 µg/mL (≈ 0.0782 µM) | MIC50 [18]: 0.06 µg/mL (≈ 0.156 µM) | Activity (Clostridium perfringens [8]): 99% | MIC [9]: 0.06 µg/mL (≈ 0.156 µM) | MIC (Clostridium cadaveris): 0.03 µg/mL (≈ 0.0782 µM) | MIC50 (Fusobacterium varium): 0.125 µg/mL (≈ 0.326 µM) | MIC90 (Fusobacterium varium): 0.25 µg/mL (≈ 0.652 µM) | MIC (Clostridioides difficile [10]): 1 µg/mL (≈ 2.61 µM) | Activity (Bacteroides fragilis [11]): 99% | MIC50 (Prevotella bivia): 0.06 µg/mL (≈ 0.156 µM) | MIC90 (Prevotella bivia): 0.125 µg/mL (≈ 0.326 µM) | MIC (Clostridium perfringens [12]): 0.03 µg/mL (≈ 0.0782 µM) | MIC50 (Fusobacterium mortiferum): 0.125 µg/mL (≈ 0.326 µM) | MIC90 (Fusobacterium mortiferum): 0.5 µg/mL (≈ 1.3 µM) | MIC (Porphyromonas levii): ≤ 0.016 µg/mL | MIC [13]: 0.25 µg/mL (≈ 0.652 µM) | MIC50 (Bacteroides fragilis [14]): 0.125 µg/mL (≈ 0.326 µM) | MIC90 (Bacteroides fragilis [14]): 1 µg/mL (≈ 2.61 µM) | MIC (Fusobacterium nucleatum [15]): ≤ 0.016 µg/mL | MIC50 (Fusobacterium nucleatum [15]): ≤ 0.016 µg/mL | MIC90 (Fusobacterium nucleatum [15]): 0.03 µg/mL (≈ 0.0782 µM) | MIC (Anaerococcus prevotii): ≤ 0.016 µg/mL | Activity (Clostridium perfringens [16]): 90% | Activity (Clostridioides difficile [17]): 90%
